From ChEMBL document CHEMBL1151920, “Synthesis and biological evaluation of penem inhibitors of bacterial signal peptidase” (Bioorg Med Chem Lett, 2009)
In brackets after ≈: the same amount, converted by molar mass.

Columns and labels:
[1] = test system: Staphylococcus aureus; experiment: Antibacterial activity against Staphylococcus aureus 8325 after 18 hrs by liquid dilution method; type: functional; conditions: Staphylococcus aureus, 8325, 18 h
Method in brief: (§1)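 Broth microdilution MIC. Compounds 2-fold serially diluted in cation-adjusted Mueller–Hinton broth. Bacteria grown to 10^8 cfu/mL, then inoculated at a final 5 × 10^5 cells/mL. Incubated 37 °C, 18 h. MIC taken as the lowest concentration giving no visible growth. E. coli ATCC25922 was tested in the presence of polymyxin B as permeabilizing agent.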

[2] = test system: Staphylococcus epidermidis; experiment: Antibacterial activity against Staphylococcus epidermidis RP62A after 18 hrs by liquid dilution method; type: functional; method in brief: as §1
[3] = test system: Escherichia coli; experiment: Antibacterial activity against permeabilizing agent polymyxin B-treated Escherichia coli ATCC 25922 after 18 hrs by liquid dilution method; type: functional; conditions: ATCC 25922, 18 h; method in brief: as §1
[4] = test system: Staphylococcus aureus; experiment: Antibacterial activity against methicillin-resistant Staphylococcus aureus USA300 after 18 hrs by liquid dilution method; type: functional; conditions: USA300, 18 h
[5] = target: Signal peptidase I (Escherichia coli K-12, UniProt P00803); experiment: Inhibition of Escherichia coli signal peptidase
Sequence of Signal peptidase I (P00803 whole entry): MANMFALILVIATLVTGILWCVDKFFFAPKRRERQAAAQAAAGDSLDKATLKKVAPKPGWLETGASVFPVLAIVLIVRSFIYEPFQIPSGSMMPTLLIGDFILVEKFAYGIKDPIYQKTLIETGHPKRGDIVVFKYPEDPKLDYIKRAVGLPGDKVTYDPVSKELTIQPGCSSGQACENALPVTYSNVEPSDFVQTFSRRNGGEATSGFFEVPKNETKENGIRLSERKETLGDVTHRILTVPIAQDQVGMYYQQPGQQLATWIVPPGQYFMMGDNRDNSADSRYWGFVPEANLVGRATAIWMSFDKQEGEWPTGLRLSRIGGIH

IC50 [5] | SMILES | MIC [1] | MIC [2] | MIC [3] | MIC [4]
 | CC(=O)N[C@@H](C)C(=O)O[C@H](C)[C@H]1C(=O)N2C(C(=O)OCc3ccc([N+](=O)[O-])cc3)=CS[C@@H]12 | > 200 µg/mL | > 200 µg/mL | > 200 µg/mL | > 200 µg/mL
180 nM | C[C@@H](O)[C@H]1C(=O)N2C(C(=O)O)=CS[C@@H]12 |  |  |  | 
 | CC(C)C(=O)O[C@H](C)[C@H]1C(=O)N2C(C(=O)OCc3ccc([N+](=O)[O-])cc3)=CS[C@@H]12 | > 200 µg/mL | 50 µg/mL (≈ 119 µM) | > 200 µg/mL | > 200 µg/mL
 | COCO[C@H](C)[C@H]1C(=O)N2C(C(=O)OCc3ccc([N+](=O)[O-])cc3)=CS[C@@H]12 | > 200 µg/mL | 50 µg/mL (≈ 127 µM) | > 200 µg/mL | > 200 µg/mL
 | C[C@@H](O)[C@H]1C(=O)N2C(C(=O)OCc3ccc([N+](=O)[O-])cc3)=CS[C@@H]12 | 200 µg/mL (≈ 571 µM) | 50 µg/mL (≈ 143 µM) | > 200 µg/mL | > 200 µg/mL
 | CC(C)NC(=O)O[C@H](C)[C@H]1C(=O)N2C(C(=O)OCc3ccc([N+](=O)[O-])cc3)=CS[C@@H]12 | > 200 µg/mL | 100 µg/mL (≈ 230 µM) | > 200 µg/mL | 100 µg/mL (≈ 230 µM)
 | CC[C@H](C)[C@H](NC(C)=O)C(=O)O[C@H](C)[C@H]1C(=O)N2C(C(=O)OCc3ccc([N+](=O)[O-])cc3)=CS[C@@H]12 | > 200 µg/mL | > 200 µg/mL | > 200 µg/mL | > 200 µg/mL
 | CC(C)CC(=O)O[C@H](C)[C@H]1C(=O)N2C(C(=O)OCc3ccc([N+](=O)[O-])cc3)=CS[C@@H]12 | > 200 µg/mL | 100 µg/mL (≈ 230 µM) | > 200 µg/mL | > 200 µg/mL
 | CCOCO[C@H](C)[C@H]1C(=O)N2C(C(=O)OCc3ccc([N+](=O)[O-])cc3)=CS[C@@H]12 | > 200 µg/mL | 50 µg/mL (≈ 122 µM) | > 200 µg/mL | > 200 µg/mL
 | COCCOCO[C@H](C)[C@H]1C(=O)N2C(C(=O)OCc3ccc([N+](=O)[O-])cc3)=CS[C@@H]12 | 200 µg/mL (≈ 456 µM) | 100 µg/mL (≈ 228 µM) | > 200 µg/mL | > 200 µg/mL
 | CCNC(=O)O[C@H](C)[C@H]1C(=O)N2C(C(=O)OCc3ccc([N+](=O)[O-])cc3)=CS[C@@H]12 | > 200 µg/mL | 100 µg/mL (≈ 237 µM) | > 200 µg/mL | 100 µg/mL (≈ 237 µM)
 | CCC(=O)O[C@H](C)[C@H]1C(=O)N2C(C(=O)OCc3ccc([N+](=O)[O-])cc3)=CS[C@@H]12 | > 200 µg/mL | 100 µg/mL (≈ 246 µM) | > 200 µg/mL | > 200 µg/mL
 | CCCC(=O)O[C@H](C)[C@H]1C(=O)N2C(C(=O)OCc3ccc([N+](=O)[O-])cc3)=CS[C@@H]12 | > 200 µg/mL | 100 µg/mL (≈ 238 µM) | > 200 µg/mL | > 200 µg/mL
 | CC(=O)N[C@H](C(=O)O[C@H](C)[C@H]1C(=O)N2C(C(=O)OCc3ccc([N+](=O)[O-])cc3)=CS[C@@H]12)C(C)C | > 200 µg/mL | > 200 µg/mL | > 200 µg/mL | > 200 µg/mL
 | CC(=O)O[C@H](C)[C@H]1C(=O)N2C(C(=O)OCc3ccc([N+](=O)[O-])cc3)=CS[C@@H]12 | > 200 µg/mL | 100 µg/mL (≈ 255 µM) | > 200 µg/mL | > 200 µg/mL
 | CC(=O)NCC(=O)O[C@H](C)[C@H]1C(=O)N2C(C(=O)OCc3ccc([N+](=O)[O-])cc3)=CS[C@@H]12 | > 200 µg/mL | > 200 µg/mL | > 200 µg/mL | > 200 µg/mL
